Test results: ChEMBL document CHEMBL3091343, “Nicotinamide phosphoribosyltransferase inhibitors, design, preparation, and structure-activity relationship” (J Med Chem, 2013)
pIC50: −log10 of the molar value.

What was measured:
MCF7 [1] = test: Cytotoxicity against human MCF-7 cells assessed as growth inhibition after 72 hrs by WST-1 assay; assay type: functional, cell-based; settings: MCF7, 72 h
A2780 [2] = test: Cytotoxicity against human A2780 cells assessed as growth inhibition after 72 hrs by WST-1 assay; assay type: functional, cell-based; settings: A2780, 72 h
HCT-116 [3] = test: Cytotoxicity against human HCT116 cells assessed as growth inhibition after 72 hrs by WST-1 assay; assay type: functional, cell-based; settings: HCT-116, 72 h
[4] = Apparent volume of distribution in NMRI mouse at 50 mg/kg, iv; assay type: ADME, organism-based; set-up: dose 50 mg/kg, route intravenous; settings: in vivo, read-out: Vz
Summary of the method: (§1)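 Mouse PK after a single i.v. dose. Plasma proteins were precipitated with acetonitrile containing internal standard (3:1 v/v). Samples were analysed by UPLC-MS/MS on a C18 column at 40°C with an acetonitrile–0.05% formic acid gradient, using positive electrospray MRM. Parameters were derived by non-compartmental analysis.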

[5] = Clearance in NMRI mouse at 50 mg/kg, iv; assay type: ADME, organism-based; set-up: dose 50 mg/kg, route intravenous; settings: in vivo; summary of the method: as §1
[6] = Cmax in NMRI mouse at 50 mg/kg, iv; assay type: ADME, organism-based; set-up: dose 50 mg/kg, route intravenous; settings: in vivo; summary of the method: as §1
[7] = Toxicity in ip dosed NMRI mouse assessed as blood cell count administered as bid for 5 days; assay type: organism-based; settings: in vivo
[8] = target: Nicotinamide phosphoribosyltransferase (Homo sapiens, UniProt P43490); test: Inhibition of NAMPT in human HepG2 cells using [14C]-nicotinamide/PRPP as substrate assessed as formation of [14C]-nicotinamide mononucleotide after 1 hr by liquid scintillation counting analysis; assay type: cell-based
HCT-116 [9] = test: Cytotoxicity against APO866-resistant human HCT116 cells assessed as growth inhibition after 72 hrs by WST-1 assay; assay type: functional, cell-based; settings: HCT-116, 72 h
[10] = AUC in NMRI mouse at 50 mg/kg, iv; assay type: ADME, organism-based; set-up: dose 50 mg/kg, route intravenous; settings: plasma; summary of the method: as §1
[11] = Toxicity in ip dosed NMRI mouse assessed as body weight loss administered as bid for 5 days; assay type: organism-based; settings: in vivo
HCT-116 [12] = test: Resistance factor, ratio of IC50 for APO866-resistant human HCT116 cells to IC50 for human HCT116 cells; assay type: functional
[13] = Half life in NMRI mouse at 50 mg/kg, iv; assay type: ADME, organism-based; set-up: dose 50 mg/kg, route intravenous; settings: in vivo; summary of the method: as §1
[14] = Tmax in NMRI mouse at 50 mg/kg, iv; assay type: ADME, organism-based; set-up: dose 50 mg/kg, route intravenous; settings: in vivo; summary of the method: as §1
Mus musculus [15] = test: Toxicity in human A2780 cells xenografted NMRI/nude mouse containing small tumors assessed as effect on body weight at 0.63 to 2.5 mg/kg, ip bid administered for 5 days measured at day 14 relative to vehicle-treated control; assay type: organism-based; set-up: dose 0.63-2.5 mg/kg, route intraperitoneal; settings: in vivo, 120 h
Mus musculus [16] = test: Toxicity in human A2780 cells xenografted NMRI/nude mouse containing large tumors assessed as effect on body weight at 3 mg/kg, ip bid administered for 10 days; settings: in vivo
Mus musculus [17] = test: Toxicity in human A2780 cells xenografted NMRI/nude mouse containing large tumors assessed as effect on body weight at 5 to 10 mg/kg, ip bid administered for 10 days measured during compound administration; settings: in vivo, 240 h
[18] = Cmax in NMRI mouse at 20 mg/kg, iv; assay type: ADME, organism-based; set-up: dose 20 mg/kg, route intravenous; settings: in vivo; summary of the method: as §1
[19] = AUC in NMRI mouse at 20 mg/kg, iv; assay type: ADME, organism-based; set-up: dose 20 mg/kg, route intravenous; settings: plasma; summary of the method: as §1
[20] = Apparent volume of distribution in NMRI mouse at 20 mg/kg, iv; assay type: ADME, organism-based; set-up: dose 20 mg/kg, route intravenous; settings: in vivo, read-out: Vz; summary of the method: as §1
[21] = Half life in NMRI mouse at 20 mg/kg, iv; assay type: ADME, organism-based; set-up: dose 20 mg/kg, route intravenous; settings: in vivo; summary of the method: as §1
SK-OV-3 = test: Cytotoxicity against human SKOV3 cells by clonogenic assay; assay type: functional, cell-based
A-431 = test: Cytotoxicity against human A431 cells by clonogenic assay; assay type: functional, cell-based
A2780 [22] = test: Antitumor activity against human A2780 cells xenografted in NMRI/nude mouse assessed as tumor growth inhibition at 15 mg/kg, ip bid administered for 5 days measured at day 14 relative to vehicle-treated control; assay type: functional; settings: route intraperitoneal
Mus musculus [23] = test: Toxicity in human A2780 cells xenografted NMRI/nude mouse containing small tumors assessed as effect on body weight at 15 mg/kg, ip bid administered for 5 days measured at day 14 relative to vehicle-treated control; assay type: organism-based; set-up: dose 15 mg/kg, route intraperitoneal; settings: in vivo, 120 h
[24] = Cytotoxicity against human NYH cells by clonogenic assay; assay type: functional, cell-based
A2780 [25] = test: cells; settings: Homo sapiens
[26] = Clearance in NMRI mouse at 20 mg/kg, iv; assay type: ADME, organism-based; set-up: dose 20 mg/kg, route intravenous; settings: in vivo; summary of the method: as §1
MCF7 [27] = test: cells; settings: Homo sapiens
PC-3 = test: Cytotoxicity against human PC3 cells by clonogenic assay; assay type: functional, cell-based
[28] = Tmax in NMRI mouse at 20 mg/kg, iv; assay type: ADME, organism-based; set-up: dose 20 mg/kg, route intravenous; settings: in vivo; summary of the method: as §1
Plasma = test: Metabolic stability in mouse plasma assessed as compound hydrolysis; assay type: ADME, cell-free

Chain of Nicotinamide phosphoribosyltransferase (P43490 whole entry): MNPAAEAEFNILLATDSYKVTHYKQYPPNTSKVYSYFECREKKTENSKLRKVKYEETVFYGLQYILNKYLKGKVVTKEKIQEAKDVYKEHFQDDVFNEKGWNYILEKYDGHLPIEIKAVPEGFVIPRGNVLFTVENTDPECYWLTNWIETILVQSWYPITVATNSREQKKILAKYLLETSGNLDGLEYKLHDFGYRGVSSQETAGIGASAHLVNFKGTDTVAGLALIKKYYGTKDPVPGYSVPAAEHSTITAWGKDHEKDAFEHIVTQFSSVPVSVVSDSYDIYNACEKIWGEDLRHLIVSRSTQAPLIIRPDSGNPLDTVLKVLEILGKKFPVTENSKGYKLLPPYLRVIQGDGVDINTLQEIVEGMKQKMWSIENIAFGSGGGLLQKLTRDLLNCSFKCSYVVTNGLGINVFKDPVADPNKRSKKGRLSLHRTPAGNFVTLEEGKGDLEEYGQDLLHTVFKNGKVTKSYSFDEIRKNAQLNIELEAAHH

With `C[C@@H](CCCCCN/C(=N\C#N)Nc1ccncc1)C(=O)NOC1CCCCC1` the pIC50 (MCF7 [1]) was 9.00 and the pIC50 (A2780 [2]) was 10.10.

With `O=C(NCCCCCCC(=O)N(OCCN1CCOCC1)C1CCCCC1)NCc1cccnc1` the pIC50 (MCF7 [1]) was 9.43 and the pIC50 (A2780 [2]) was 9.57.

`C[C@H](CCCCCN/C(=N\C#N)Nc1ccncc1)C(=O)NOC1CCCCC1` gave a pIC50 (MCF7 [1]) of 7.42 and a pIC50 (A2780 [2]) of 8.41.

With `O=C(NCCCCCCCS(=O)(=O)N(OCCN1CCOCC1)C1CCCCC1)NCc1cccnc1` the pIC50 (MCF7 [1]) was 8.44 and the pIC50 (A2780 [2]) was 9.51.

In the case of `N#C/N=C(\NCCCCCCC(=O)N(OCCN1CCOCC1)C1CCCCC1)Nc1ccccc1`, the pIC50 (MCF7 [1]) was 5.99 and the pIC50 (A2780 [2]) was 7.01.

`O=C(NCCCCCCS(=O)(=O)N(OCCN1CCOCC1)C1CCCCC1)Nc1ccncc1` gave a pIC50 (HCT-116 [3]) of 8.28, a Vd [4] of 4.6 L/kg and a clearance [5] of 118 mL/min/kg. The Cmax [6] was 14800 ng/mL, the MTD at 120 h [7] was < 10 mg/kg and the pIC50 [8] was 7.31. For the same molecule, the pIC50 (HCT-116 [9]) was < 5.30, the AUC [10] was 7020 ng·h/mL and the pIC50 (MCF7 [1]) was 10.30. For the same molecule, the MTD at 120 h [11] was < 10 mg/kg, the pIC50 (A2780 [2]) was 9.60 and the “Ratio IC50” value (HCT-116 [12]) was 128. The half-life [13] was 27 min and the Tmax [14] was 4.8 min.

For `N#CNC(=Nc1ccncc1)NCCCCCCS(=O)(=O)N(OCCN1CCOCC1)C1CCCCC1`, the Vd [4] was 1.28 L/kg, the clearance [5] was 81.8 mL/min/kg and the Activity (Mus musculus [15]) was “Non-toxic”. The Cmax [6] was 14100 ng/mL, the MTD at 120 h [7] was < 10 mg/kg and the pIC50 [8] was 9.52. The AUC [10] was 10200 ng·h/mL, the MTD at 120 h [11] was < 10 mg/kg and the Activity (Mus musculus [16]) was “Non-toxic”. The Activity (Mus musculus [17]) was “Toxic”, the half-life [13] was 10.8 min and the Tmax [14] was 4.8 min.

With `O=C(CCCCCCNc1c(Nc2ccncc2)c(=O)c1=O)N(OCCN1CCOCC1)C1CCCCC1` the pIC50 (A2780 [2]) was 10.52.

`O=C(CCCCCCNC(=S)NCc1cccnc1)N(OCCN1CCOCC1)C1CCCCC1` showed a pIC50 [8] of 8.09, a pIC50 (MCF7 [1]) of 8.26 and a pIC50 (A2780 [2]) of 9.04.

With `O=C1C(=O)C(Nc2ccncc2)C1NCCCCCCS(=O)(=O)N(OCCN1CCOCC1)C1CCC1` (stereo not drawn) the pIC50 (MCF7 [1]) was 7.54 and the pIC50 (A2780 [2]) was 9.70.

`O=C1C(=O)C(Nc2ccncc2)C1NCCCCCC(=O)N(Cc1ccccc1)OCCN1CCOCC1` (stereo not drawn) showed a pIC50 (MCF7 [1]) of 7.64 and a pIC50 (A2780 [2]) of 9.17.

Molecule `O=C(/C=C/c1cccnc1)NCCCCC1CCN(C(=O)c2ccccc2)CC1` [DAPORINAD] has a Cmax [18] of 14600 ng/mL, a pIC50 (HCT-116 [3]) of 7.96 and an AUC [19] of 12300 ng·h/mL. It also gave a Vd [20] of 0.998 L/kg, a half-life [21] of 24 min and a pIC50 (SK-OV-3) of 6.68. The pIC50 (A-431) was 8.21, the T/C (A2780 [22]) was 52% and the MTD at 120 h [7] was < 10 mg/kg. The Activity (Mus musculus [23]) was “Non-toxic”, the pIC50 (HCT-116 [9]) was 6.02 and the pIC50 [24] was 8.82. It also gave a pIC50 (A2780 [25]) of 8.24, a pIC50 (MCF7 [1]) of 8.13 and a clearance [26] of 27 mL/min/kg. The MTD at 120 h [11] was < 10 mg/kg, the pIC50 (A2780 [2]) was 8.80 and the pIC50 (MCF7 [27]) was 8.08. It also gave a pIC50 (PC-3) of 8.42 and a Tmax [28] of 15 min.

`N#C/N=C(\NCCCCCCS(=O)(=O)N(CCN1CCOCC1)OCc1ccccc1)Nc1ccncc1` showed a pIC50 (MCF7 [1]) of 9.20 and a pIC50 (A2780 [2]) of 10.28.

`N#CNC(=Nc1ccncc1)NCCCCCCC(=O)NOC1CCCCC1` gave a pIC50 [8] of 8.96, a pIC50 (MCF7 [1]) of 6.03 and a pIC50 (A2780 [2]) of 7.46.

For `O=C(NCCCCCS(=O)(=O)N(OCCN1CCOCC1)C1CCCCC1)Nc1ccncc1`, the pIC50 (MCF7 [1]) was 7.55 and the pIC50 (A2780 [2]) was 8.47.

With `O=C(NCCCCCS(=O)(=O)N(OCCN1CCOCC1)C1CCCCC1)NCc1cccnc1` the pIC50 (MCF7 [1]) was 8.19 and the pIC50 (A2780 [2]) was 8.34.

Work on `N#C/N=C(\NCCCCCCC(=O)N(Cc1ccccc1)OC1CCCCC1)Nc1ccncc1` yielded a pIC50 [8] of 7.41, a pIC50 (MCF7 [1]) of 9.00 and a pIC50 (A2780 [2]) of 10.26.

With `N#C/N=C(\NCCCCC[C@@H](Cc1ccccc1)C(=O)NOC1CCCCC1)Nc1ccncc1` the Stability (Plasma) was “Unstable”, the pIC50 (MCF7 [1]) was 8.28 and the pIC50 (A2780 [2]) was 9.49.

In the case of `O=S(=O)(CCCCCCNC(=S)Nc1ccncc1)N(OCCN1CCOCC1)C1CCCC1`, the pIC50 (MCF7 [1]) was 9.51 and the pIC50 (A2780 [2]) was 9.80.

In the case of `O=C1C(=O)C(Nc2ccncc2)C1NCCCCCCCS(=O)(=O)N(OCCN1CCOCC1)C1CCCCC1` (stereo not drawn), the pIC50 [8] was 8.44, the pIC50 (MCF7 [1]) was 8.10 and the pIC50 (A2780 [2]) was 9.31.

`O=C(NCCCCCCS(=O)(=O)N(OCCN1CCOCC1)C1CCCC1)NCc1cccnc1` showed a pIC50 (MCF7 [1]) of 8.24 and a pIC50 (A2780 [2]) of 9.24.

Work on `O=C(NCCCCCCS(=O)(=O)N(CCN1CCOCC1)CC1CCCCC1)NCc1cccnc1` yielded a pIC50 [8] of 7.93, a pIC50 (MCF7 [1]) of 9.03 and a pIC50 (A2780 [2]) of 9.77.

Work on `N#C/N=C(\NCCCCCCS(=O)(=O)N(CCCN1CCOCC1)C1CCC1)Nc1ccncc1` yielded a pIC50 (MCF7 [1]) of 10.00 and a pIC50 (A2780 [2]) of 10.04.

Molecule `N#C/N=C(\NCCCCCCCS(=O)(=O)N(OCCN1CCOCC1)C1CCCCC1)Nc1ccncc1` has a pIC50 (MCF7 [1]) of 9.54 and a pIC50 (A2780 [2]) of 10.05.
